The nature of data set [1]: Inhibition of HCV recombinant NS5B polymerase using [alpha32p]GTP after 30 mins by scintillation counting. Also noted: species or system Hepacivirus hominis. The procedure, abridged:
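Recombinant NS5B primer/template-directed transcription in 30 mM Tris–HCl pH 7.2; compounds at various concentrations from 10% DMSO–water stocks, final DMSO 1%; stopped with 33 mM EDTA; products captured on DEAE filters, washed with 5% dibasic sodium phosphate, scintillation counted. IC50 estimated from primary cpm data, triplicate.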

The subject of another data set is Hepatitis C virus. As to the kind of experiment: Antiviral activity against HCV genotype 1 harboring luc-ubi-neo fusion gene infected in human Huh7 cells assessed as inhibition of viral RNA replication after 4 days by luciferase assay. Type of data set: functional, organism-based, Hepacivirus hominis. The settings on record: genotype 1, Huh-7, 96 h. The procedure, abridged: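 Huh-5-2 cells (Huh-7 carrying a subgenomic genotype 1 HCV replicon with luc-ubi-neo fusion gene) were seeded at 5 × 10³/well in complete DMEM with G418 and held 24 h at 37 °C, 5% CO₂. Medium was refreshed with G418 and compounds added from DMSO stock, then incubated 4 days at 37 °C. Luciferase was read out, and EC₅₀ was taken as 50% inhibition of replicon RNA replication. Interferon α-2b at 10,000 units/well served as reference.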

The nature of data set [2]: Cytotoxicity against human HuH5.2 cells after 3 days by WST-1 assay. Type of data set: cell-based, Huh-5-2. The procedure, abridged: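 Huh-7-derived Huh-5-2 cells carrying subgenomic genotype 1 HCV replicon (luc-ubi-neo); 5 × 10³ cells/well seeded in complete DMEM with G418; serial compound dilutions in DMEM without G418 added 24 h after seeding; proliferation 3 days at 37 °C; cell number by WST-1. CC50 = concentration reducing cell proliferation by 50%.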

A short description of data set [3]: Selectivity index, ratio of CC50 for human HuH5.2 cells to EC50 for HCV genotype 1 harboring luc-ubi-neo fusion gene. The procedure, abridged: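 SI is CC₅₀/EC₅₀, both measured in Huh-5-2 replicon cells seeded at 5 × 10³/well. For CC₅₀, serial dilutions in complete DMEM without G418 were added 24 h after seeding, cells grew 3 days at 37 °C, and cell number was read by WST-1. EC₅₀ came from the 4-day replicon luciferase assay run with G418.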

As to `O=c1c(OCc2ccccc2Br)c(-c2ccccc2)oc2cc(O)cc(O)c12`, in data set [1], the half-inhibitory concentration (IC50) is 10.5 µM. In addition, the EC50 in the data set with Hepatitis C virus is 9 µM. This compound also displayed a CC50 at 72 h in data set [2] of 12 µM. In data set [3], the “Ratio CC50/EC50” value turned out to be 1.3.
For `N#CCCCOc1ccccc1C(=O)/C=C(\O)C(=O)O`, the IC50 in data set [1] was 0.35 µM.
Turning to `O=c1c(OCc2cccc(Cl)c2)c(-c2ccccc2)oc2cc(O)cc(O)c12`, the IC50 in data set [1] stood at 0.1 µM. Moreover, the EC50 in the data set on Hepatitis C virus came to 25 µM. The CC50 at 72 h in data set [2] came to 46 µM. In addition, the “Ratio CC50/EC50” value in data set [3] is 1.8.
`O=c1c(OCc2cccc(Br)c2)c(-c2ccccc2)oc2cc(O)cc(O)c12`: the IC50 in data set [1] amounted to 4.6 µM. For the same compound, the EC50 with Hepatitis C virus stood at 18 µM. For the same compound, the cytotoxic concentration (CC50) at 72 h in data set [2] came to 15 µM. Further, the “Ratio CC50/EC50” value in data set [3] stood at 0.8.
As for `N#Cc1cccc(COc2c(-c3ccccc3)oc3cc(O)cc(O)c3c2=O)c1`, the IC50 in data set [1] stood at 0.2 µM. In addition, the EC50 in the data set on Hepatitis C virus was determined as 36 µM. This compound also registered a CC50 at 72 h in data set [2] of 21 µM. Further, the “Ratio CC50/EC50” value in data set [3] was determined as 0.6.
The matching figures for `O=c1c(OCc2cccc([N+](=O)[O-])c2)c(-c2ccccc2)oc2cc(O)cc(O)c12`: 6.4 µM, 5 µM, 31 µM and 6.2.
The corresponding values for `Cc1cccc(COc2c(-c3ccccc3)oc3cc(O)cc(O)c3c2=O)c1` are 30 µM, 28 µM, 29 µM and 1.
As to `COc1cccc(COc2c(-c3ccccc3)oc3cc(O)cc(O)c3c2=O)c1`, the IC50 in data set [1] came out at 21 µM. Also, in the data set with Hepatitis C virus, the EC50 came out at 22 µM. The same compound registered a CC50 at 72 h in data set [2] of 28 µM.
With `O=c1c(OCc2ccc(Cl)cc2)c(-c2ccccc2)oc2cc(O)cc(O)c12`, the half-maximal inhibitory concentration (IC50) in data set [1] was 0.3 µM. The EC50 with Hepatitis C virus was 15 µM. In data set [2], this compound returned a CC50 at 72 h of 36 µM. Moreover, the “Ratio CC50/EC50” value in data set [3] is reported as 2.4.
Turning to `O=c1c(OCc2ccc(Br)cc2)c(-c2ccccc2)oc2cc(O)cc(O)c12`, the IC50 in data set [1] came to 1.4 µM. In addition, the half-maximal effective concentration (EC50) with Hepatitis C virus was 12 µM. The compound further yielded a CC50 at 72 h in data set [2] of 2 µM. In addition, the “Ratio CC50/EC50” value in data set [3] is reported as 0.2.
Turning to `N#Cc1ccc(COc2c(-c3ccccc3)oc3cc(O)cc(O)c3c2=O)cc1`, the IC50 in data set [1] turned out to be 1.3 µM. Further, in the data set with Hepatitis C virus, the EC50 was 10 µM. The compound further showed a CC50 at 72 h in data set [2] of 48 µM. The “Ratio CC50/EC50” value in data set [3] was found to be 4.8.
For `O=c1c(OCc2ccc([N+](=O)[O-])cc2)c(-c2ccccc2)oc2cc(O)cc(O)c12`, the IC50 in data set [1] is more than 50 µM. Further, the EC50 in the data set on Hepatitis C virus worked out at 7 µM. This compound also returned a CC50 at 72 h in data set [2] of 40 µM. Moreover, the “Ratio CC50/EC50” value in data set [3] was found to be 5.7.
As for `Cc1ccc(COc2c(-c3ccccc3)oc3cc(O)cc(O)c3c2=O)cc1`, the half-inhibitory concentration (IC50) in data set [1] worked out at 45.2 µM. For the same compound, in the data set with Hepatitis C virus, the 50% effective concentration (EC50) turned out to be 14 µM. Half-maximal cytotoxicity in data set [2] (CC50 at 72 h) was put at 40 µM. In data set [3], the “Ratio CC50/EC50” value was found to be 2.9.
With `COc1ccc(COc2c(-c3ccccc3)oc3cc(O)cc(O)c3c2=O)cc1`, the IC50 in data set [1] came out at 29.5 µM. Besides, the EC50 in the data set with Hepatitis C virus was 10 µM. This compound yielded a CC50 at 72 h in data set [2] of 57 µM. Moreover, in data set [3], the “Ratio CC50/EC50” value was 5.7.
In the case of `O=c1c(OCc2ccccc2Cl)c(-c2ccccc2)oc2cc(O)cc(O)c12`, the IC50 in data set [1] was more than 50 µM. For the same compound, the EC50 in the data set with Hepatitis C virus amounted to 38 µM. Besides, the CC50 at 72 h in data set [2] was more than 100 µM.
Regarding `N#Cc1ccccc1COc1c(-c2ccccc2)oc2cc(O)cc(O)c2c1=O`, the IC50 in data set [1] was found to be 11 µM. In addition, the EC50 with Hepatitis C virus was 5 µM. The compound also had a CC50 at 72 h in data set [2] of more than 100 µM.
In the case of `O=c1c(OCc2ccccc2[N+](=O)[O-])c(-c2ccccc2)oc2cc(O)cc(O)c12`, in data set [1], the IC50 is more than 50 µM. Moreover, the EC50 with Hepatitis C virus is 12 µM. Further, in data set [2], the CC50 at 72 h turned out to be 51 µM. Moreover, in data set [3], the “Ratio CC50/EC50” value turned out to be 4.3.
The matching figures for `Cc1ccccc1COc1c(-c2ccccc2)oc2cc(O)cc(O)c2c1=O`: 7.2 µM, 34 µM, 55 µM and 1.6.
With `COc1ccccc1COc1c(-c2ccccc2)oc2cc(O)cc(O)c2c1=O`, the IC50 in data set [1] is more than 50 µM. For the same compound, the concentration giving a half-maximal response (EC50) in the data set with Hepatitis C virus came out at 28 µM. In data set [2], this compound returned a CC50 at 72 h of 53 µM. Also, in data set [3], the “Ratio CC50/EC50” value amounted to 1.9.

The record behind these values is ChEMBL document CHEMBL1268935, “3-O-arylmethylgalangin, a novel isostere for anti-HCV 1,3-diketoacids (DKAs)” (Bioorg Med Chem, 2010).
